Common to all, as to type: functional
Assay [1] is described as follows: Herbicidal activity against semen euphorbiae assessed as inhibition of weed growth at 500 ug/mL measured 15 days post compound treatment by pot-culture method. The conditions noted are these: 360 h; read-out: GI. The essentials: (§1)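 Pot-culture assay on whole plants. Compounds were dissolved in toluene, diluted in water, and emulsified with a drop of Tween 80. Five parallel tests per compound, each compared with an untreated control, read as the ratio of growth inhibition. The 500 µg/mL level was the preliminary screen; the follow-up used 0.9375–15 µg/mL on cucumber, rice and semen euphorbiae.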

Assay [2] concerns Cucumis sativus. Briefly: Herbicidal activity against Cucumis sativus jinyou 15 (cucumber) assessed as inhibition of weed growth at 500 ug/mL measured 15 days post compound treatment by pot-culture method. As to conditions: jinyou 15, 360 h, read-out: GI. In short, it runs like this: as §1
The subject of assay [3] is Echinochloa crus-galli. Briefly: Herbicidal activity against semen euphorbiae assessed as inhibition of weed growth at 7.5 ug/mL measured 15 days post compound treatment by pot-culture method. The conditions noted are these: 360 h, read-out: GI. The essentials:
as §1

The test system of assay [4] is Oryza sativa. The experiment in a line: Toxicity against Oryza sativa xiuanyou 63 (rice) assessed as growth inhibition at 7.5 ug/mL measured 15 days post compound treatment by pot-culture method. As to conditions: xiuanyou 63, 360 h, read-out: GI. In short, it runs like this: as §1
Assay [5] relates to Cucumis sativus. The experiment in a line: Herbicidal activity against Cucumis sativus jinyou 15 (cucumber) assessed as inhibition of weed growth at 3.75 ug/mL measured 15 days post compound treatment by pot-culture method. The conditions noted are these: jinyou 15, 360 h, read-out: GI. The essentials: as §1
For assay [6], the system named is Echinochloa crus-galli. The experiment in a line: Herbicidal activity against semen euphorbiae assessed as inhibition of weed growth at 15 ug/mL measured 15 days post compound treatment by pot-culture method. The conditions noted are these: 360 h, read-out: GI. In short, it runs like this: as §1
For assay [7], the system named is Echinochloa crus-galli. Briefly: Herbicidal activity against semen euphorbiae assessed as inhibition of weed growth at 3.75 ug/mL measured 15 days post compound treatment by pot-culture method. The conditions noted are these: 360 h, read-out: GI. In short, it runs like this:
as §1

In assay [8] the test system is Echinochloa crus-galli. Briefly: Herbicidal activity against semen euphorbiae assessed as inhibition of weed growth at 1.875 ug/mL measured 15 days post compound treatment by pot-culture method. As to conditions: 360 h, read-out: GI. In short, it runs like this: as §1
Assay [9] has as its system Echinochloa crus-galli. The experiment in a line: Herbicidal activity against semen euphorbiae assessed as inhibition of weed growth at 0.9375 ug/mL measured 15 days post compound treatment by pot-culture method. As to conditions: 360 h, read-out: GI. In short, it runs like this:
as §1

Assay [10] has as its system Oryza sativa. Briefly: Toxicity against Oryza sativa xiuanyou 63 (rice) assessed as growth inhibition at 15 ug/mL measured 15 days post compound treatment by pot-culture method. As to conditions: xiuanyou 63, 360 h, read-out: GI. The essentials:
as §1

For assay [11], the system named is Oryza sativa. The experiment in a line: Toxicity against Oryza sativa xiuanyou 63 (rice) assessed as growth inhibition at 3.75 ug/mL measured 15 days post compound treatment by pot-culture method. The conditions noted are these: xiuanyou 63, 360 h, read-out: GI. The essentials: as §1
The subject of assay [12] is Oryza sativa. The experiment in a line: Toxicity against Oryza sativa xiuanyou 63 (rice) assessed as growth inhibition at 0.9375 ug/mL measured 15 days post compound treatment by pot-culture method. The conditions noted are these: xiuanyou 63, 360 h, read-out: GI. In short, it runs like this: as §1
The subject of assay [13] is Oryza sativa. Briefly: Toxicity against Oryza sativa xiuanyou 63 (rice) assessed as growth inhibition at 1.875 ug/mL measured 15 days post compound treatment by pot-culture method. As to conditions: xiuanyou 63, 360 h, read-out: GI. In short, it runs like this: as §1
Assay [14] concerns Cucumis sativus. Briefly: Herbicidal activity against Cucumis sativus jinyou 15 (cucumber) assessed as inhibition of weed growth at […] measured 15 days post compound treatment by pot-culture method. The conditions noted are these: jinyou 15, 360 h, read-out: GI. The essentials:
as §1

Take `CCN(CC)C(=O)n1cnc([Se](=O)(=O)c2ccccc2)n1`: the inhibition of growth at 500 µg/mL turned out to be 4.18% in assay [1] and 8.75% with Cucumis sativus [2].

As for `CCN(CC)C(=O)n1cnc([Se](=O)(=O)c2ccc(F)c(F)c2)n1`, the figures for the inhibition of growth at 500 µg/mL (in assay [1]; with Cucumis sativus [2]) were 44.3% and 44%, respectively.

`CCN(CC)C(=O)n1cnc([Se](=O)(=O)c2cccc(C(F)(F)F)c2)n1`: the values for the inhibition of growth at 500 µg/mL (in assay [1]; in the assay with Cucumis sativus [2]) were 25.2% and 18.5%, respectively.

As for `CCN(CC)C(=O)n1cnc([Se](=O)(=O)c2c(C)cccc2C)n1`, the inhibition of growth at 7.5 µg/mL stood at 88.9% in the assay with Echinochloa crus-galli [3] and 2.8% in the assay with Oryza sativa [4]. In the assay with Cucumis sativus [5], the inhibition of growth at 3.75 µg/mL is 100%. Besides, the inhibition of growth at 500 µg/mL (in [1]; in the assay with Cucumis sativus [2]) was 100% in each case.

As for `CCN(CC)C(=O)n1cnc([Se](=O)(=O)c2ccc(Cl)cc2)n1`, the inhibition of growth at 500 µg/mL in [1] was found to be 17%; in the assay on Cucumis sativus [2], 18.6%.

Turning to `CCN(CC)C(=O)n1cnc([Se](=O)(=O)c2c(C)cc(C)cc2C)n1`, the figures for the inhibition of growth at 7.5 µg/mL in the assay with Echinochloa crus-galli [3] and with Oryza sativa [4] were 91.1% and 8.3%, respectively. Besides, the inhibition of growth at 3.75 µg/mL in the assay on Cucumis sativus [5] stood at 100%. The inhibition of growth at 500 µg/mL (in assay [1]; in the assay on Cucumis sativus [2]) was 100% in each case.

With `CCN(CC)C(=O)n1cnc([Se](=O)(=O)c2ccc([N+](=O)[O-])cc2)n1`, the inhibition of growth at 500 µg/mL was 46.4% in assay [1] and 26.9% with Cucumis sativus [2].

Consider `CCN(CC)C(=O)n1cnc([Se](=O)(=O)c2ccc(F)cc2F)n1`, for which the inhibition of growth at 500 µg/mL amounted to 53.9% in assay [1] and 33.9% in the assay on Cucumis sativus [2].

`CCN(CC)C(=O)n1cnc([Se](=O)(=O)c2ccc(C(F)(F)F)c(Cl)c2)n1`: the inhibition of growth at 500 µg/mL was 45.6% in assay [1] and 15.3% in the assay with Cucumis sativus [2].

In the case of `CCN(CC)C(=O)n1cnc([Se](=O)(=O)c2ccc(F)c(Cl)c2)n1`, the figures for the inhibition of growth at 500 µg/mL (in assay [1]; in the assay on Cucumis sativus [2]) were 39.6% and 10.7%, respectively.

`CCN(CC)C(=O)n1cnc([Se](=O)(=O)c2ccc(OC)cc2)n1`: the inhibition of growth at 500 µg/mL in assay [1] is 63.9%; with Cucumis sativus [2], 30.3%.

Turning to `CCN(CC)C(=O)n1cnc([Se](=O)(=O)c2ccc(C)cc2C)n1`, the inhibition of growth at 500 µg/mL in assay [1] is 51%; with Cucumis sativus [2] it was 42%.

As to `CCN(CC)C(=O)n1cnc(S(=O)(=O)c2c(C)cc(C)cc2C)n1` [CAFENSTROLE], the inhibition of growth at 15 µg/mL in the assay on Echinochloa crus-galli [6] and in the assay on Oryza sativa [10] was 100% throughout. The inhibition of growth at 7.5 µg/mL in the assay with Echinochloa crus-galli [3] is 95.6%; in the assay on Oryza sativa [4], 72%. Also, the results for the inhibition of growth at 3.75 µg/mL in the assay with Echinochloa crus-galli [7] and with Oryza sativa [11] were 84.4% and 47.2%, respectively. In addition, the figures for the inhibition of growth at 1.875 µg/mL in the assay with Echinochloa crus-galli [8] and in the assay on Oryza sativa [13] were 46.7% and 13.9%, respectively. Further, the figures for the inhibition of growth at 0.9375 µg/mL with Echinochloa crus-galli [9] and with Oryza sativa [12] were 17.8% and 0%, respectively. In the assay with Cucumis sativus [14], the inhibition of growth was 100%. The inhibition of growth at 500 µg/mL (in [1]; in the assay with Cucumis sativus [2]) was 100% throughout.

Source of the values: ChEMBL document CHEMBL3046601, “Synthesis and herbicidal activity of N,N-diethyl-3-(arylselenonyl)-1H-1,2,4-triazole-1-carboxamide” (2006).
